PfM18AAP inh-1 – PfM18AAP inhibitors, malaria aminopeptidase, primary screen, biochemical, QFRET, recombinant enzyme; H-Glu-NHMec fluorogenic cleavage; actives 1.2% (n = 290,000); inhibition, % at 7.35 µM; AID 1822, 2009; M18 aspartyl aminopeptidase (Plasmodium falciparum 3D7);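 active means inhibition above the campaign mean inhibition over all tested compounds plus 3 SD, cut at about 28% in these data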;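 further: 0% = plate median of test compound wells and 100% = 2 mM ZnCl2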
UPR CHOP act – activators of apoptotic CHOP UPR arm, primary screen, cell-based, CHO-CHOP luciferase reporter, luminescence, uHTS. UPR activation; percent of tunicamycin response over DMSO baseline. activation, % at 10 µM. actives 0.34% (n = 330,000). AID 449763, 2010;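 active means at 10 µM dose, activation of 40% or more, normalized to positive control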;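 further: 100% = tunicamycin at 10 µg/mL and 0% = DMSO alone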
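assay system = CHO CHOP reporter cells | amount = 500 CHO-CHOP cells per well | buffer or medium = F12 with 10% FBS | incubation = 16-18 h cell attachment, then 6 h compound exposure, 37 °C | detection = luminescence read with Steady-Glo | read-out = percent activation relative to tunicamycin control | controls = tunicamycin high control, DMSO low control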
NS3 helicase inh – inhibitors of HCV NS3 helicase, primary screen, biochemical, Cy5 molecular beacon fluorescence; Hepatitis C virus NS3 helicase; NS3 helicase DNA unwinding; inhibition, % at 10.9 µM; actives 0.56% (n = 290,000); AID 1800, 2009;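 active means inhibition above the mean of all tested compounds plus 3 SD, set per campaign, cut at about 35% in these data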;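 further: 0% = DMSO wells and 100% = thioflavine S control wells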
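System: HCV NS3 helicase fragment; control set: DMSO and thioflavine S; technique: Cy5 fluorescence at 0 and 60 min, beacon hairpin quenching; reagent: beacon DNA duplex substrate plus ATP; replicates: singlicate; schedule: 1 h reaction at 25 °C, ATP-initiated; medium: MOPS buffer pH 6.5 with MgCl2, DTT, Tween20, BSA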
p97 inhibitor – inhibitors of human p97 ATPase, primary screen, biochemical; Transitional endoplasmic reticulum ATPase (Homo sapiens), P55072; inhibition, % at 8 µM; recombinant p97 ATPase, Kinase-Glo ATP luminescence, 3 h; actives 0.42% (n = 220,000); in the data active means inhibition above about 15%;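 further: 0% = DMSO vehicle and 100% = wells lacking enzyme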
CHOP inhibitor – inhibitors of CHOP promoter induction, primary screen, cell-based, unfolded protein response, luciferase reporter; actives 3.8% (n = 220,000); inhibition, % at 10 µM; CHO-K1 CHOP-promoter luciferase, tunicamycin-induced, 15-18 h;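 active means compounds that reduced the stress-induced luciferase reporter signal by more than about 70% of percent inhibition, limit read from the data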;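 further: 0% = tunicamycin plus vehicle and 100% = wells without tunicamycin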
XBP1 UPR activ – activators of adaptive XBP1 UPR arm, primary screen, cell-based, CHO-XBP1 luciferase reporter, luminescence, uHTS. IRE1-XBP1 UPR activation; percent of tunicamycin response, DMSO as zero. activation, % at 20 µM. actives 0.33% (n = 330,000);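 active means versus positive control, 20 µM dose yields 30% or more activation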;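 further: 100% = tunicamycin at 10 µg/mL and 0% = DMSO only wells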
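Material: CHO cell line with stable XBP1 luciferase reporter; buffer or medium: F12 medium containing 10% fetal bovine serum; compound: single point, 20 µM final compound, 1% DMSO; incubation: 6 h treatment, 37 °C; measured by: glow luminescence from Steady-Glo reagent; evaluation: activation, % of tunicamycin; control set: tunicamycin high, DMSO low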
PfM18AAP inh-2 – PfM18AAP inhibitors, malaria aminopeptidase, confirmation, biochemical, QFRET, recombinant enzyme, triplicate | shares compounds with PfM18AAP inh-1 | H-Glu-NHMec fluorogenic cleavage | inhibition, % at 7.35 µM | actives 28% (n = 2,400) | AID 2170, 2009;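 active means mean inhibition over replicate wells above the hit cutoff set for the earlier primary screen, cut at about 29% in these data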;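 further: 0% = median of test compound wells and 100% = 2 mM ZnCl2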
CTSL1 confirm – cathepsin L1 inhibitors, retest, confirmation, counter-screen for PFM18AAP inhibitor project, biochemical, QFRET, triplicate | shares compounds with PfM18AAP inh-1 | purified cathepsin L1, Z-Leu-Arg-MCA fluorescence | inhibition, % at 5.96 µM | 2,400 tested, under 10 active;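 active means average inhibition across replicates above the hit cutoff set in the earlier primary screen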;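 further: 0% = median of test compound wells and 100% = Z-Phe-Ala-diazomethylketone 1 µM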
Target sequence (P07711 whole entry, looked up): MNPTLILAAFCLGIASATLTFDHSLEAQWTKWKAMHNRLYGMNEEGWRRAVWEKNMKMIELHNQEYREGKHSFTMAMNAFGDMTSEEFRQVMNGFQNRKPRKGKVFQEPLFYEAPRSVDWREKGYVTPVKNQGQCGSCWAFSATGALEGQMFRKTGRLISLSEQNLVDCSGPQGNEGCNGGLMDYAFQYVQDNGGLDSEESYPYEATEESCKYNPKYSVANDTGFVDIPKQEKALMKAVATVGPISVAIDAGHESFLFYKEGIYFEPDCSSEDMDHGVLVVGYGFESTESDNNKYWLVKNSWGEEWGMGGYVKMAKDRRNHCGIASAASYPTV
Active calls of the source: *. Only some compounds are listed: those with a hit (about 4.5% of all), similar ones and a draw of the others.

What do the screens show for `COc1ccccc1NC(=O)CON=C(N)CC(=O)NC1CCCCC1`?
UPR CHOP act: 0; XBP1 UPR activ: -5

Results for O=C1C2C3C=CC(C2C(=O)N1CCO)C1C(=O)N(CCO)C(=O)C31 (centres undefined) ?
PfM18AAP inh-1: 2; UPR CHOP act: 4; NS3 helicase inh: -7; XBP1 UPR activ: -5

What do the screens show for `COc1ccccc1CNc1nc(C)c(C(=O)N(C)C)s1`?
PfM18AAP inh-1: 34*; UPR CHOP act: 0; NS3 helicase inh: -9; XBP1 UPR activ: 0; PfM18AAP inh-2: -35; CTSL1 confirm: 1

What do the screens show for `Cc1ccc(NS(=O)(=O)c2cccc(C(=O)N3CCCCCC3)c2)cc1`?
UPR CHOP act: 0; XBP1 UPR activ: -1

How did Cc1cnc(C(=O)OCC(=O)Nc2ccccc2[N+](=O)[O-])cn1 do in these assays?
UPR CHOP act: -2; XBP1 UPR activ: 0

Results for CC(=O)Nc1cccc(OCC(=O)NC(C)c2ccc3ccccc3c2)c1 (centres undefined) ?
PfM18AAP inh-1: -17; UPR CHOP act: 0; NS3 helicase inh: -9; XBP1 UPR activ: -6

What do the screens show for `CCCNc1c(N)c(=O)oc2ccccc12`?
PfM18AAP inh-1: 49*; UPR CHOP act: 1; NS3 helicase inh: -4; p97 inhibitor: 4; CHOP inhibitor: 18; XBP1 UPR activ: 1; PfM18AAP inh-2: -3; CTSL1 confirm: -6

How did COCc1cc(C)c(C#N)c(=S)[nH]1 do in these assays?
PfM18AAP inh-1: 32*; UPR CHOP act: -2; NS3 helicase inh: 9; p97 inhibitor: 5; CHOP inhibitor: -11; XBP1 UPR activ: -2; PfM18AAP inh-2: 35*; CTSL1 confirm: -1

What do the screens show for `Cc1ccc(S(=O)(=O)NC(CC(=O)O)c2ccccc2)cc1` (centres undefined)?
PfM18AAP inh-1: -4; UPR CHOP act: -2; NS3 helicase inh: 6; p97 inhibitor: -2; CHOP inhibitor: 35; XBP1 UPR activ: -2

Results for O=c1[nH]c2ccc(S(=O)(=O)Nc3ccccc3O)cc2[nH]1 ?
PfM18AAP inh-1: 50*; UPR CHOP act: 2; NS3 helicase inh: -19; XBP1 UPR activ: 2; PfM18AAP inh-2: 47*; CTSL1 confirm: -1

Results for CC(=O)Nc1ccc(N2CC(C)(C)C2=O)cc1 ?
PfM18AAP inh-1: -3; UPR CHOP act: -1; NS3 helicase inh: 9; p97 inhibitor: 2; CHOP inhibitor: 4; XBP1 UPR activ: 0

How did CN(Cc1ccccc1)S(=O)(=O)c1ccc2[nH]c(=O)ccc2c1 do in these assays?
PfM18AAP inh-1: -4; UPR CHOP act: -1; NS3 helicase inh: 18; XBP1 UPR activ: -1

Results for COc1cc(NC(=O)NNC(=O)c2cc3occc3n2C)cc(OC)c1OC ?
PfM18AAP inh-1: 60*; UPR CHOP act: -2; NS3 helicase inh: 7; XBP1 UPR activ: -2; PfM18AAP inh-2: 30*; CTSL1 confirm: -1

What do the screens show for `O=C(C1=C(O)C(=O)N(Cc2ccco2)C1c1cccc([N+](=O)[O-])c1)c1ccco1` (centres undefined)?
PfM18AAP inh-1: -1; UPR CHOP act: 2; NS3 helicase inh: 30; XBP1 UPR activ: -5

How did O=C(COc1ccc(/C=N/NC(=O)C(=O)N2CCCCC2)cc1)Nc1ccccc1Cl do in these assays?
PfM18AAP inh-1: 1; UPR CHOP act: 0; NS3 helicase inh: -7; p97 inhibitor: -3; CHOP inhibitor: 1; XBP1 UPR activ: 2

Results for O=C1C=C(Nc2ccc(O)cc2)CC(c2ccco2)C1 (centres undefined) ?
PfM18AAP inh-1: 42*; UPR CHOP act: 1; NS3 helicase inh: 18; p97 inhibitor: -3; CHOP inhibitor: -8; XBP1 UPR activ: 1; PfM18AAP inh-2: -25; CTSL1 confirm: -1

What do the screens show for `CNc1nc(NN)nc(Nc2ccccc2)n1`?
PfM18AAP inh-1: 33*; UPR CHOP act: 2; NS3 helicase inh: -49; XBP1 UPR activ: -2; PfM18AAP inh-2: 4; CTSL1 confirm: 1

What do the screens show for `CCNC(=O)[C@H]1O[C@@H](n2cnc3c(N)nc(NCCc4ccc(CCC(=O)O)cc4)nc32)C(O)[C@H]1O` (some centres undefined)?
CHOP inhibitor: -16

Results for Cc1ccc(C(=O)O)cc1NS(=O)(=O)c1ccc2ccccc2c1 ?
PfM18AAP inh-1: -3; UPR CHOP act: -1; NS3 helicase inh: 11; XBP1 UPR activ: -4

How did O=C(Nc1cccc(Cl)c1)Nn1cnnc1 do in these assays?
PfM18AAP inh-1: 67*; UPR CHOP act: 1; NS3 helicase inh: 3; p97 inhibitor: 3; CHOP inhibitor: -7; XBP1 UPR activ: -2; PfM18AAP inh-2: 58*; CTSL1 confirm: -4

What do the screens show for `O=C(Nn1cnnc1)c1ccc(Cl)c(Cl)c1`?
PfM18AAP inh-1: 52*; UPR CHOP act: 4; NS3 helicase inh: 2; XBP1 UPR activ: -2; PfM18AAP inh-2: 50*; CTSL1 confirm: 2

Results for COc1ccc(S(=O)(=O)N2CCC(C(=O)NCC3CC3)CC2)cc1 ?
PfM18AAP inh-1: 5; UPR CHOP act: -1; NS3 helicase inh: 7; XBP1 UPR activ: -1

What do the screens show for `CCOC(=O)/C(=N\Nc1cc(Cl)ccc1Cl)N1CCOCC1`?
PfM18AAP inh-1: -5; UPR CHOP act: -1; NS3 helicase inh: 6; p97 inhibitor: 4; CHOP inhibitor: 68; XBP1 UPR activ: 3

How did Cc1ccc(SC(c2ccccc2)C(Cn2cncn2)C(=O)c2ccccc2)cc1 (centres undefined) do in these assays?
PfM18AAP inh-1: -2; UPR CHOP act: 0; NS3 helicase inh: -3; p97 inhibitor: -6; CHOP inhibitor: -11; XBP1 UPR activ: -4

How did S=c1[nH]nc(Cn2nnc3ccccc32)n1-c1ccccc1 do in these assays?
PfM18AAP inh-1: 42*; UPR CHOP act: -1; NS3 helicase inh: 2; p97 inhibitor: -2; CHOP inhibitor: -5; XBP1 UPR activ: 0; PfM18AAP inh-2: 0; CTSL1 confirm: 0
